pEC50, pKi: −log10 of the molar value. Activity calls are given as the source filed them. The calls are words filed in the database; no cut-off is given here. Where a SMILES comes first, the peptide text is derived from it.
Key:
[1] = biological target: T1, Kappa-type opioid receptor (Homo sapiens, UniProt P41145); assay: Agonist activity at human recombinant KOR expressed in CHO cells at 1 uM by calcium mobilization assay; format: functional, cell-based
[2] = biological target: Delta-type opioid receptor (Homo sapiens) (UniProt P41143); assay: Agonist activity at human recombinant DOR expressed in CHO cells at 1 uM by calcium mobilization assay; format: functional, cell-based
Chain of Delta-type opioid receptor (Homo sapiens) (P41143 whole entry): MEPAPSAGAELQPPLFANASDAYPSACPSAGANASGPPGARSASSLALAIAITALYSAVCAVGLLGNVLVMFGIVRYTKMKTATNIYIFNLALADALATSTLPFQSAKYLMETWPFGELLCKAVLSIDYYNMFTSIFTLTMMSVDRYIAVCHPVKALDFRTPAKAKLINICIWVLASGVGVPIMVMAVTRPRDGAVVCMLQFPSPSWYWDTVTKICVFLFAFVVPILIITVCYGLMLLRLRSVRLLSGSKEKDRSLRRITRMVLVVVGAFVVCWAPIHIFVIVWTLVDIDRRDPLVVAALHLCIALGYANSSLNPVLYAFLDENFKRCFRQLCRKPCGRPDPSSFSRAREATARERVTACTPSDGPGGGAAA

Mu-type opioid receptor [3] = biological target: T2, Mu-type opioid receptor (Homo sapiens, UniProt P35372); assay: Agonist activity at human recombinant MOR expressed in CHO cells by calcium mobilization assay; format: functional, cell-based
T2 sequence (P35372 whole entry): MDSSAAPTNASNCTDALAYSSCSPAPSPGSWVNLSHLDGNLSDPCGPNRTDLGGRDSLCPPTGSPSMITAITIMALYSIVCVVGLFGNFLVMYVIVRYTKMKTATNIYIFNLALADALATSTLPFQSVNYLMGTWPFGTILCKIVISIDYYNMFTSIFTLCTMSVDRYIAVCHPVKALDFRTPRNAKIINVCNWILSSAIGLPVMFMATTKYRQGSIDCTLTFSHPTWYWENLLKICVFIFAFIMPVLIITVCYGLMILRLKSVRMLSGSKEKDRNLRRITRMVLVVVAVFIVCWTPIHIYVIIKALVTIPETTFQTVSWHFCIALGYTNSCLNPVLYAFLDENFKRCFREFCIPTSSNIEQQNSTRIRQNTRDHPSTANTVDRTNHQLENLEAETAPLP

[4] = biological target: Kappa-type opioid receptor (Cavia porcellus, UniProt P41144); assay: Displacement of [3H]nor-BNI from KOR in Dunkin Hartley guinea pig brain homogenate by scintillation counting analysis; format: tissue-based
Chain of Kappa-type opioid receptor (Cavia porcellus, UniProt P41144) (P41144 whole entry): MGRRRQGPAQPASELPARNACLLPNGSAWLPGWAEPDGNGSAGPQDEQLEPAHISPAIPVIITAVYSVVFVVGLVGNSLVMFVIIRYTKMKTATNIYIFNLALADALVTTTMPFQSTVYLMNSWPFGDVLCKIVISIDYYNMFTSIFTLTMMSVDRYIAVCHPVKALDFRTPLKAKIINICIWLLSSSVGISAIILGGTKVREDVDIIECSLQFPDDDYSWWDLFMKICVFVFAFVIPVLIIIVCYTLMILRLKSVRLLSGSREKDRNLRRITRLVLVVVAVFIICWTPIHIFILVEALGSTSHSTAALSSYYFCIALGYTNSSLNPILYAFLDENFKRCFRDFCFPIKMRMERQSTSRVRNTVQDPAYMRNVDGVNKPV
Outline: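 KOR affinity measured by competitive displacement of [3H]nor-BNI in guinea pig brain membranes. IC50 taken from logarithmic dose–displacement curves and converted to Ki. Three independent experiments run in duplicate.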

[5] = biological target: Delta-type opioid receptor (Rattus norvegicus, UniProt P33533); assay: Displacement of [3H][Ile5,6]deltorphin-2 from DOR in Wistar rat brain homogenate by scintillation counting analysis; format: tissue-based
Chain of Delta-type opioid receptor (P33533 whole entry): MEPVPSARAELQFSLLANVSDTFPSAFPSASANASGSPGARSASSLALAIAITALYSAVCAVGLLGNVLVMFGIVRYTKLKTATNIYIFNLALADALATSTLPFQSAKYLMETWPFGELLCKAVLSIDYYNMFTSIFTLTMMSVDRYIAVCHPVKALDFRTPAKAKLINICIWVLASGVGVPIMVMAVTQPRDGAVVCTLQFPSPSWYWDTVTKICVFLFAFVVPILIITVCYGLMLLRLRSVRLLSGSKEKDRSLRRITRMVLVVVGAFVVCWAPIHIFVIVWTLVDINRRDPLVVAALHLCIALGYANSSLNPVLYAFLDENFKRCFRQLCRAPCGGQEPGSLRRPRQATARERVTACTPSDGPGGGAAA
Outline: (§1)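 Competitive radioligand displacement in brain homogenates from adult male Wistar rats: [3H]DAMGO for MOR, [3H][Ile5,6]deltorphin-2 for DOR. IC50 read from logarithmic dose–displacement curves and converted to Ki. Three independent experiments, each in duplicate.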

Mu-type opioid receptor [6] = biological target: Mu-type opioid receptor (Rattus norvegicus, UniProt P33535); assay: Displacement of [3H]DAMGO from MOR in Wistar rat brain homogenate by scintillation counting analysis; format: tissue-based; outline: as §1
Chain of Mu-type opioid receptor (Rattus norvegicus, UniProt P33535) (P33535 whole entry): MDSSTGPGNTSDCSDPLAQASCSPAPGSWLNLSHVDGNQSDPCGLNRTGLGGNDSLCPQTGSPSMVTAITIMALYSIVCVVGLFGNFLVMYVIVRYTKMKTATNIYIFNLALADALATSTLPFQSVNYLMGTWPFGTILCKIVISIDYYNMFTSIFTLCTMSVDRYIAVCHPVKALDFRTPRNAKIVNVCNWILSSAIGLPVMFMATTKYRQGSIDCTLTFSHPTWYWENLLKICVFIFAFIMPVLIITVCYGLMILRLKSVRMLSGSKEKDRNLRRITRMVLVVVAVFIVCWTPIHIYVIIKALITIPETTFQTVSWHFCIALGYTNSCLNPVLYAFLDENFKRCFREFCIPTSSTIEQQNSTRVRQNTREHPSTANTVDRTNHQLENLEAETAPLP

[7] = biological target: T1, Kappa-type opioid receptor; assay: Intrinsic activity at human recombinant KOR expressed in CHO cells at 1 uM by calcium mobilization assay relative to dynorphin A; format: functional, cell-based
[8] = Retention time of compound by RP-HPLC analysis; format: physicochemical
Outline: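 Solvent A was 0.1% TFA in water and B was 80% acetonitrile with 0.1% TFA. Linear gradient of 0–100% B over 50 min at 1 ml/min.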

[9] = biological target: T1, Kappa-type opioid receptor; assay: Agonist activity at human recombinant KOR expressed in CHO cells by calcium mobilization assay; format: functional, cell-based
Outline: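 CHO cells stably co-expressing human recombinant KOR and the C-terminally modified chimeric G protein Gαqi5. Calcium mobilization read-out. Concentration–response curves fitted with a sigmoidal equation that includes baseline, Emax and Hill coefficient. Potency reported as pEC50, the negative log molar concentration giving 50% of the maximal effect. Efficacy reported as intrinsic activity, the ligand Emax relative to the standard agonist Emax.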

Mu-type opioid receptor [10] = biological target: T2, Mu-type opioid receptor; assay: Agonist activity at human recombinant MOR expressed in CHO cells at 1 uM by calcium mobilization assay; format: functional, cell-based

T1 sequence (P41145 whole entry): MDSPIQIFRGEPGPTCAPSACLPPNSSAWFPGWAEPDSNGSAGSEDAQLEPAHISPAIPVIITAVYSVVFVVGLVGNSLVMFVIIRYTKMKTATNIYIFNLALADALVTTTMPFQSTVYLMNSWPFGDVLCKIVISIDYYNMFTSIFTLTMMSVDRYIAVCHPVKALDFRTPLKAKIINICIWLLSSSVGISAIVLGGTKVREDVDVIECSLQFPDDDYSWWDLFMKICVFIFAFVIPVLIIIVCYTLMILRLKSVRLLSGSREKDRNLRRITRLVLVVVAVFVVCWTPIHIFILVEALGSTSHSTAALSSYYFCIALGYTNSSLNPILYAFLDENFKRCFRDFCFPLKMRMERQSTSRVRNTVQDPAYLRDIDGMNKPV

| SMILES | Activity [1] | Activity [2] | pEC50 (Mu-type opioid receptor [3]) | pKi [4] | pKi [5] | pKi (Mu-type opioid receptor [6]) | Intrinsic activity [7] | Retention_time [8] | pEC50 [9] | Activity (Mu-type opioid receptor [10]) |
| --- | --- | --- | --- | --- | --- | --- | --- | --- | --- | --- |
| CC1(C)SSC(C)(C)[C@@H](NC(=O)[C@@H](N)Cc2ccc(O)cc2)C(=O)NCC(=O)N[C@@H](Cc2ccccc2)C(=O)N[C@H]1C(=O)O | inactive |  |  |  |  |  |  |  |  |  |
| NC(=O)[C@@H]1CCCN1C(=O)[C@H](Cc1ccccc1)NC(=O)[C@@H]1CCCN1C(=O)[C@@H](N)Cc1ccc(O)cc1 [MORPHICEPTIN] (H-YPFP-NH2) | inactive | inactive | 6.13 | < 6.00 | < 6.00 | 7.44 |  |  |  |  |
| NC(=O)[C@H]1CC(F)(F)CN1C(=O)[C@H](Cc1ccccc1)NC(=O)[C@@H]1CC(F)(F)CN1C(=O)[C@@H](N)Cc1ccc(O)cc1 |  | inactive | 8.33 | 6.41 | < 6.00 | 9.43 | 0.84 | 14.99 min | 6.09 |  |
| NC(=O)[C@@H]1CC(F)(F)CN1C(=O)[C@H](Cc1ccccc1)NC(=O)[C@@H]1CC(F)(F)CN1C(=O)[C@@H](N)Cc1ccc(O)cc1 | inactive | inactive | 6.40 | < 6.00 | < 6.00 | 6.98 |  | 14.56 min |  |  |
| NC(=O)[C@H]1CC(F)(F)CN1C(=O)[C@H](Cc1ccccc1)NC(=O)[C@@H]1CCCN1C(=O)[C@@H](N)Cc1ccc(O)cc1 |  | inactive | 7.69 | < 6.00 | < 6.00 | 7.88 |  | 14.22 min |  |  |
| NC(=O)[C@@H]1CCCN1C(=O)[C@H](Cc1ccccc1)NC(=O)[C@H]1CC(F)(F)CN1C(=O)[C@@H](N)Cc1ccc(O)cc1 | inactive | inactive |  | < 6.00 | < 6.00 | < 6.00 |  | 14.1 min |  | inactive |
| C[C@H](NC(=O)[C@@H](N)Cc1ccc(O)cc1)C(=O)N[C@@H](Cc1ccccc1)C(=O)NCC(=O)N[C@@H](Cc1ccc(O)cc1)C(=O)N1CCC[C@H]1C(=O)N[C@@H](CO)C(N)=O | inactive |  |  |  |  |  |  |  |  |  |
